Sampled rows, rich in hits. Any-hit rate of the full collection: about 2.2%.
DTT redox prof: compounds producing H2O2 with reducing agent – biochemical, NIH compound library profiling, artefact control for MLSCN library redox annotation, primary screen; DTT-dependent redox cycling H2O2, phenol red/HRP absorbance; 100% = 100 µM peroxide control, 0% = buffer; activation, % at 10 µM; 200,000 compounds, 0.03% hits; AID 878;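 active = activation of at least 50% relative to the plate's high and low controls in the primary single-dose screen; inactive = activation below 50%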;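 note: compound incubated with DTT at 0.8 mM final as the reducing agent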
RBBP9 inh: inhibitors of human serine hydrolase RBBP9; O75884; recombinant RBBP9, FP-Rh probe fluorescence polarization; 220,000 compounds, 0.2% hits; AID 1515; inhibition, % at 7.94 µM;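 active = inhibition above the campaign mean of all tested compounds plus 3 SD, cut at about 14% in these data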;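 note: plate controls were DMSO wells with RBBP9 for no effect and wells lacking RBBP9 protein for full effect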
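Test system: recombinant human RBBP9. Quantity: 2.5 µM RBBP9 dispensing solution, before mixing. Detection: FP readout at 525/598 nm. Reagent: Serine-hydrolase probe FP-Rh, 375 nM pre-mixing. Measure: % inhibition. Control set: DMSO-treated enzyme wells and wells lacking RBBP9. Buffer or medium: Tris-NaCl-Pluronic buffer, pH 8.0. Times: preincubation 30 min plus labeling 45 min at 25 °C.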
Arbovirus anti: blocks arbovirus infection; arbovirus infection cell-based antiviral screen; inhibition, % at 10 µM; 200,000 compounds, 0.37% hits; AID 1251; in the data active = inhibition above about 30%
Wee1 degr inh: blocks degradation of human Wee1 kinase; P30291; HeLa Luc-Wee1K328M stability, luciferase luminescence; 100% = proteasome inhibitor MG132 effect; reporter increase, % at 5 µM; 220,000 compounds, 1.2% hits; AID 1321;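 active = activation above the mean of all tested compounds plus 3 SD, set per screening run, cut at about 8.8% in these data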;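 note: cells exposed to compound for 20 h before luminescence read; 0% = DMSO alone and 100% = MG132 at 30 µM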
PKD1 inh: PKD1 (human) kinase inhibition; PKD1 kinase fluorescence polarization assay; inhibition, % (concentration not given with the values); 200,000 compounds, 0.056% hits; AID 797; in the data active = inhibition above about 50%
p97 inhibitor: blocks human p97 ATPase activity; P55072; recombinant p97 ATPase, Kinase-Glo ATP luminescence, 3 h; inhibition, % at 8 µM; 220,000 compounds, 0.42% hits; AID 1481; in the data active = inhibition above about 15%;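 note: 0% = DMSO vehicle and 100% = wells lacking enzyme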
Target sequence (P55072 whole entry, looked up): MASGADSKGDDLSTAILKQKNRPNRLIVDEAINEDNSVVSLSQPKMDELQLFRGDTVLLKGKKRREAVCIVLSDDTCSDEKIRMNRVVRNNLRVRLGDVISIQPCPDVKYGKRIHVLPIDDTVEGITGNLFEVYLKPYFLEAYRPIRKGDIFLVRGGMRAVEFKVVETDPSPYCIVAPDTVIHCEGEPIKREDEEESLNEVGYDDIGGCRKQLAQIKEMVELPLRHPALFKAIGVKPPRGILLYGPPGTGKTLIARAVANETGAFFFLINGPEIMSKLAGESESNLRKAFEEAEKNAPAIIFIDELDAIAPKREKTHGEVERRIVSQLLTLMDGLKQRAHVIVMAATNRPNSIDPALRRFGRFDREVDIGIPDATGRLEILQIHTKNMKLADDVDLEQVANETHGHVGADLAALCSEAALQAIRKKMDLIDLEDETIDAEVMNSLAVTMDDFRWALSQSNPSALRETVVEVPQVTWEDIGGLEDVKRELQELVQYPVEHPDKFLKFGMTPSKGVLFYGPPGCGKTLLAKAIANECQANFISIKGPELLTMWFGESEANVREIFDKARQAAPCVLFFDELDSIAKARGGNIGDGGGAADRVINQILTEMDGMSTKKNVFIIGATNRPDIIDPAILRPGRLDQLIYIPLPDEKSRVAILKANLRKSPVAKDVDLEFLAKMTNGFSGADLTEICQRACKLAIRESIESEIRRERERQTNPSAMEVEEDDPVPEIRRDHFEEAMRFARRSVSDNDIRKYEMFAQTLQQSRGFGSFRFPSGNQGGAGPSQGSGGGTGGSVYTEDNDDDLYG
Wee1 stab conf: confirmation of human Wee1 degradation inhibitors | HeLa Luc-Wee1K328M degradation, luminescence; vehicle 0%, proteasome-blocked wells 100% | AID 1410 | shares compounds with Wee1 degr inh | activation, % at 5 µM | 1,100 compounds, 4% hits; in the data active = activation above about 8.9%
An asterisk follows results filed as active; / = no result given.

SMILES	DTT redox prof	RBBP9 inh	Arbovirus anti	Wee1 degr inh	PKD1 inh	p97 inhibitor	Wee1 stab conf
CC(C)CC1c2[nH]c3ccccc3c2CCN1C(=O)c1cnccn1 (stereo unspecified)	-1.7	-6.4	17.9	19.2*	-4.4	-4.1	0.9
CCc1nc(NCc2ccccn2)c2oc3ccccc3c2n1	/	/	1.1	/	/	/	/
Cc1ccccc1OCC(=O)OCn1nnc2ccccc2c1=O	/	-9.1	/	12.5*	/	4.0	0.4
Cn1c(CC(=O)NCCO)c(Sc2ccccc2)c2ccccc21	-0.1	-7.6	5.7	1.3	-3.7	-2.4	/
COc1cccc(CN2CCNC(=O)C2CC(=O)NCCc2nc(C)c(C)s2)c1OC (stereo unspecified)	0.1	-2.1	-5.8	-2.6	-6.9	1.0	/
Cc1ccc(NC(=O)CSC2=C(C#N)C(c3ccco3)C3=C(CCCC3=O)N2)cc1 (stereo unspecified)	0.5	-4.2	6.8	-0.7	-6.7	3.9	/
COc1ccc(-n2nc([N+](=O)[O-])c(=NCCc3ccc(C)cc3)n2O)cc1	-0.1	-1.4	-24.4	25.0*	-2.1	0.5	3.7
Cc1cc(C)c[n+](-c2[nH]c(=O)sc2/C=N/N=C(\N)[S-])c1	-0.9	-3.6	3.7	-1.1	-2.1	2.3	/
CN(CC(O)COc1ccccc1F)C1CCCCC1 (stereo unspecified)	-0.4	-6.3	3.1	11.4*	1.8	-1.9	1.4
Cc1ccc(C(=O)CSc2nc3ccccc3c(=O)[nH]2)cc1	0.0	2.2	13.3	20.5*	3.5	-3.3	1.3
CCOc1cccc(/C=N/NC(=S)Nc2ccccc2[N+](=O)[O-])c1O	-0.2	-4.7	-18.6	-5.5	3.6	-6.1	/
O=C1OCC2=C1C(c1ccc(Cl)cc1)CC(=O)N2c1ccc(F)cc1 (stereo unspecified)	-0.2	-7.5	7.2	13.6*	1.4	5.8	1.8
CC(C)(C)NC(=O)CN(C(=O)c1ccc(CN2CCOCC2)o1)c1ccc2c(c1)OCCO2	1.9	-6.7	-1.7	-4.5	-6.5	1.4	/
COc1ccc(NC(=O)COC(=O)Cc2ccccc2[N+](=O)[O-])cc1OC	-2.0	-13.7	8.1	31.2*	-5.5	-0.9	1.3
Nc1cccc2c1C(=O)N(C(=O)/C=C/c1cccc(F)c1)C2=O	0.2	-3.6	1.0	3.7	6.1	2.2	/
Cc1cc(NC(=O)CSc2nnc(C)n2-c2ccccc2C)no1	-0.6	-10.0	12.8	2.0	-4.2	0.1	/
O=C(CSc1nc(-c2ccco2)cc(C(F)(F)F)n1)N1CCSCC1	1.4	-4.1	-11.8	12.2*	-4.7	2.4	2.0
COc1ccc(-c2csc(NC(=O)CN3C(=O)CCC3=O)n2)cc1	-0.9	-6.1	14.0	-1.1	-5.7	1.6	/
Cn1c(SCC(=O)c2ccccc2)nnc1-c1cnccn1	0.4	-6.2	1.2	12.8*	0.5	0.3	-1.6
CC1CCN(CC(O)COc2cccc(F)c2)CC1 (stereo unspecified)	-2.9	-6.8	-0.4	13.8*	-3.7	-6.6	0.8
COc1cccc(/C=N/Nc2ccc(S(=O)(=O)O)cc2)c1O	-5.0	-11.0	7.3	18.1*	-8.6	-2.3	4.7
C=C(C)Cn1c(C)cc(C)c(S(=O)(=O)c2cccc(C)c2)c1=O	-1.9	-3.1	10.3	6.5	-5.9	-8.1	/
CCC(C)Nc1nc2c(c(=O)n(C)c(=O)n2C)n1C (stereo unspecified)	/	-7.8	/	-2.5	/	4.8	/
COc1ccc(Cn2nc(C)n(N(C)c3ncc(C(F)(F)F)cc3Cl)c2=O)cc1	0.2	-4.9	3.5	0.8	-5.8	-4.6	/
CC(=O)Nc1cccc(/C(C)=N/NC(=O)c2cccc(S(=O)(=O)N3CCOCC3)c2)c1	-3.8	-1.7	4.2	13.6*	-6.9	-4.3	-1.3
SMILES	DTT redox prof	RBBP9 inh	Arbovirus anti	Wee1 degr inh	PKD1 inh	p97 inhibitor	Wee1 stab conf
Cc1cc2c(cc1C)C(c1ccccc1Br)CC(=O)N2 (stereo unspecified)	0.2	2.3	-4.8	15.2*	3.2	3.0	0.5
CCc1ccc(C2c3[nH]c4ccccc4c3CCN2C(=O)CNC(N)=O)cc1 (stereo unspecified)	-0.3	-2.5	-1.7	22.8*	3.7	-0.9	0.5
CCN1CC(CNCc2cn(-c3ccc(OC)cc3)nc2-c2ccccc2Cl)CC1=O (stereo unspecified)	-1.3	0.6	-2.5	23.8*	3.5	3.1	0.8
CN1CCCCc2c1[nH]c1ccccc1c2=O	0.2	-4.9	-7.1	3.2	-0.6	0.4	/
COc1cc(C(c2nnnn2C(C)(C)C)N2CCN(c3nc4ccccc4s3)CC2)ccc1O (stereo unspecified)	-0.9	-8.3	8.6	-0.7	0.6	2.2	/
O=C(Nc1ccc(F)cc1F)NC1CCN(Cc2c(F)cccc2Cl)CC1	/	-8.0	/	1.8	/	4.2	/
Cc1nnc(SCc2ccc(Cl)cc2)n1CC1CCCO1 (stereo unspecified)	1.9	-3.2	-1.8	2.3	-4.4	4.8	/
COC(=O)c1ccccc1NC(=S)NC(=O)c1ccc2ccccc2c1	-0.1	-5.5	10.6	-2.1	-5.1	5.5	/
COC(=O)Cc1ccc(NC(=S)NCc2ccccc2OC)cc1	-0.4	-8.0	0.1	-0.2	0.4	-3.3	/
COc1cccc(NC(=O)Cn2c(=O)n(CC3CCCO3)c(=O)c3ccccc32)c1 (stereo unspecified)	-1.5	-11.5	-0.9	5.9	-10.6	2.4	/
CCCCNS(=O)(=O)c1ccc2nc(-c3cccnc3)cc(C(=O)NC(C)CC)c2c1 (stereo unspecified)	-0.5	-1.6	-4.3	-0.3	-3.7	-5.1	/
O=C(Nc1ccc(O)cc1)/C(=C/c1ccco1)NC(=O)c1ccccc1	/	5.4	/	11.8*	/	4.4	2.2
COc1ccc(-c2noc(CN(C)Cc3ccc(C)o3)n2)cc1	-1.2	-2.5	-1.0	12.4*	-2.7	-0.4	2.7
CN1/C(=C\C(=O)Nc2cccc(Cl)c2)C(C)(C)c2ccccc21	1.2	-7.3	-16.9	19.3*	1.5	2.3	-0.6
S=c1[nH]nc(C2CCCCC2)n1Cc1ccccc1	0.0	-7.4	-13.7	-1.3	-8.8	4.0	/
Cc1cc(C(=O)COC(=O)c2ccc(N)c([N+](=O)[O-])c2)c(C)n1-c1ccc2c(c1)OCO2	1.1	0.9	-2.8	3.8	-9.0	4.9	/
O=C(O)CCn1cc(/C=C2\SC(=S)NC2=O)c(-c2ccccc2)n1	-2.7	-10.7	4.0	13.3*	-4.3	0.2	0.5
CCCCNCCCOc1ccc(C)cc1Br	-1.2	3.7	-10.4	3.5	-1.0	-0.8	/

Screening data deposited in PubChem BioAssay by several laboratories.
